Test results published in ChEMBL document CHEMBL1795256, “Synthesis and biological evaluation of novel aliphatic amido-quaternary ammonium salts for anticancer chemotherapy: part I” (2011).
Calls of active or inactive are those of the source. The rule behind the calls is not given here.

Legend:
HCT-15 = assay: Growth inhibition of human HCT15 cells by sulforhodamine B assay; format: functional
ACHN = assay: Growth inhibition of human ACHN cells by sulforhodamine B assay; format: functional
PC-3 = assay: Growth inhibition of human PC3 cells by sulforhodamine B assay; format: functional
MDA-MB-231 = assay: Growth inhibition of human MDA-MB-231 cells by sulforhodamine B assay; format: functional
NUGC-3 = assay: Growth inhibition of human NUGC3 cells by sulforhodamine B assay; format: functional
[1] = target: Rho-related GTP-binding protein RhoB (Homo sapiens) (UniProt P62745); assay: Transactivation of RhoB expressed in human HeLa cells at 5 uM by dual renilla/firefly luciferase reporter assay; format: cell-based
Procedure, shortened: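 HeLa cells at 75–90% confluence were transiently cotransfected with a pGL2 firefly luciferase plasmid driven by the RhoB promoter (empty pGL2 vector as comparison) plus pRL-SV40 Renilla luciferase. Luciferase activity was measured after compound exposure in a dual-luciferase reporter read-out.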

NCI-H23 = assay: Growth inhibition of human NCI-H23 cells by sulforhodamine B assay; format: functional

Rho-related GTP-binding protein RhoB (Homo sapiens), sequence (P62745 whole entry): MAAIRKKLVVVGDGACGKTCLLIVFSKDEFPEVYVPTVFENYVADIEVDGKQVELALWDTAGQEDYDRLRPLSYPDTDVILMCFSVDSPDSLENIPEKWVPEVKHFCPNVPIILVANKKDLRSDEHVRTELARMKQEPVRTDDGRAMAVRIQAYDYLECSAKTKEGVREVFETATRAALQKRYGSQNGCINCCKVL

SMILES | GI50 (HCT-15) | GI50 (ACHN) | GI50 (PC-3) | GI50 (MDA-MB-231) | Activity [1] | GI50 (NCI-H23) | GI50 (NUGC-3)
C=CC[N+]1(CC)CCN(C(=O)CCCCCCCCCCCCCCCCCCCCC)CC1 | 2.78 µM | 3.38 µM | 1.47 µM | 2.53 µM | Active | 3.94 µM | 1.54 µM
CCCCCCCCCCCCCCCCCCCCCC(=O)N1CC[N+](C)(CC)CC1 | 1.69 µM | 1.9 µM | 0.85 µM | 2.01 µM | – | 2.6 µM | 1.22 µM
CCCCCCCCCCCCCCCC(=O)N1CC[N+](C)(CC)CC1 | 1.8 µM | 1.89 µM | 0.8 µM | 2.05 µM | – | 3.65 µM | 0.58 µM
C=CC[N+]1(C)CCN(C(=O)CCCCCCCCCCCCCCCCCCCCC)CC1 | 2.13 µM | 2.37 µM | 0.96 µM | 3.16 µM | – | 3.07 µM | 1.53 µM
CCCCCCCCCCCCCCCCCCCCCC(=O)N1CC[N+](C)(C)CC1 | 2.41 µM | 2.39 µM | 0.99 µM | 3.51 µM | inactive | 3 µM | 1.15 µM
CCCCCCCCCC(=O)N1CC[N+](C)(C)CC1 | inactive | inactive | inactive | inactive | inactive | inactive | inactive
CCCCCCCCCCCC(=O)N1CC[N+](C)(C)CC1 | inactive | inactive | 0.58 µM | 3.53 µM | inactive | inactive | 1.73 µM
CCCCCCCCCCCCCCCCCCCCCCCC(=O)N1CC[N+](C)(C)CC1 | inactive | inactive | 4.79 µM | inactive | inactive | inactive | inactive
C=CC[N+]1(C)CCN(C(=O)CCCCCCCCCCCCCCC)CC1 | inactive | inactive | inactive | inactive | Active | inactive | inactive
CCCCCCCCCCCCCCCCCCCCCC(=O)N1CC[N+](C)(Cc2ccccc2)CC1 | 2.53 µM | 4.74 µM | 1.24 µM | 1.98 µM | – | 2.95 µM | 1.9 µM

More lines, main results first:

GI50 (HCT-15) | GI50 (ACHN) | GI50 (PC-3) | GI50 (MDA-MB-231) | Activity [1] | GI50 (NCI-H23) | SMILES | GI50 (NUGC-3)
0.85 µM | 1.01 µM | 0.29 µM | 0.89 µM | Active | 1.58 µM | CCCCCCCCCCCCCC(=O)N1CC[N+](C)(C)CC1 | 0.56 µM
0.58 µM | 1.04 µM | 0.48 µM | 1.44 µM | Active | 2.34 µM | CCCCCCCCCCCCCCCC(=O)N1CC[N+](C)(C)CC1 | 0.29 µM
inactive | 0.92 µM | 0.55 µM | 1.16 µM | – | 1.76 µM | CCCCCCCCCCCCCCCC(=O)N1CC[N+](CC)(Cc2ccccc2)CC1 | 0.46 µM
0.54 µM | 1.39 µM | 0.31 µM | 1.63 µM | Active | 1.74 µM | CCCCCCCCCCCCCCCCCCCC(=O)N1CC[N+](C)(C)CC1 | 0.42 µM
1.25 µM | 4.56 µM | 0.44 µM | 2.86 µM | – | 4.21 µM | CCCCCCCCCCCCCCCCCCOP(=O)([O-])OC1CC[N+](C)(C)CC1 [PERIFOSINE] | 0.54 µM
0.81 µM | 2.74 µM | 0.53 µM | 1.62 µM | – | 2.7 µM | CCCCCCCCCCCCCCCCCC(=O)N1CC[N+](C)(C)CC1 | 0.56 µM
5.06 µM | 1.98 µM | 0.51 µM | 1.45 µM | – | 2.05 µM | CCCCCCCCCCCCCCCC(=O)N1CC[N+](C)(Cc2ccccc2)CC1 | 1 µM
1.33 µM | 0.5 µM | 0.37 µM | 0.68 µM | Active | 0.88 µM | C=CC[N+]1(CC)CCN(C(=O)CCCCCCCCCCCCCCC)CC1 | 0.27 µM
